Reference: ChEMBL document CHEMBL4725354 (J Med Chem, 2020)
Activity calls are given as the source filed them. The rule behind the calls is not given here.

Tests used:
MDCK-II [1] = test: Cytotoxicity against MDCK2 cells over expressing human ABCG2 assessed as reduction in cell viability at 0.5 uM by after 3 days by MTT assay; type: functional, cell-based; settings: Canis lupus familiaris, time 3.0 day
[2] = Effect on total ABCG2 in MDCK2 cells at 0.5 uM after 4 to 7 days by Western blot analysis; type: ADME, cell-based, Canis lupus familiaris; settings: dog, mdck-ii, time 4-7 day
In short: (§1)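 ABCG2-GFP MDCK II cells seeded in T25 flasks (86,000 for 4 days, 17,200 for 7 days). Exposed to modulator (10 nM) and/or SN-38 (0.5 µM) for 4 or 7 days. 15 µg protein run on stain-free 10% SDS-PAGE and transferred to PVDF. Probed with BXP-21 (1:200, overnight, 4 °C) and HRP secondary, ECL detection. Bands normalised to total protein and to the untreated control; one-sample t-test.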

[3] = Up regulation of ABCG2 in MDCK2 cells at 0.5 uM after 4 days by Western blot analysis; type: functional, Canis lupus familiaris, MDCK-II; settings: time 4 day; in short: as §1
[4] = Up regulation of ABCG2 in MDCK2 cells at 0.5 uM after 7 days by Western blot analysis; type: functional, Canis lupus familiaris, MDCK-II; settings: time 7 day; in short: as §1
ABCG2 = biological target: T1, ABCG2 (Homo sapiens, UniProt Q9UNQ0); test: Inhibition of human ABCG2 expressed in MDCK2 cells co-expressing GFP preincubated for 15 mins followed by pheophorbideA addition and measured after 2 hrs by flow cytometric analysis relative to control; type: cell-based, MDCK-II; settings: probe pheophorbide A, read-out: Imax
T1 sequence (Q9UNQ0 whole entry): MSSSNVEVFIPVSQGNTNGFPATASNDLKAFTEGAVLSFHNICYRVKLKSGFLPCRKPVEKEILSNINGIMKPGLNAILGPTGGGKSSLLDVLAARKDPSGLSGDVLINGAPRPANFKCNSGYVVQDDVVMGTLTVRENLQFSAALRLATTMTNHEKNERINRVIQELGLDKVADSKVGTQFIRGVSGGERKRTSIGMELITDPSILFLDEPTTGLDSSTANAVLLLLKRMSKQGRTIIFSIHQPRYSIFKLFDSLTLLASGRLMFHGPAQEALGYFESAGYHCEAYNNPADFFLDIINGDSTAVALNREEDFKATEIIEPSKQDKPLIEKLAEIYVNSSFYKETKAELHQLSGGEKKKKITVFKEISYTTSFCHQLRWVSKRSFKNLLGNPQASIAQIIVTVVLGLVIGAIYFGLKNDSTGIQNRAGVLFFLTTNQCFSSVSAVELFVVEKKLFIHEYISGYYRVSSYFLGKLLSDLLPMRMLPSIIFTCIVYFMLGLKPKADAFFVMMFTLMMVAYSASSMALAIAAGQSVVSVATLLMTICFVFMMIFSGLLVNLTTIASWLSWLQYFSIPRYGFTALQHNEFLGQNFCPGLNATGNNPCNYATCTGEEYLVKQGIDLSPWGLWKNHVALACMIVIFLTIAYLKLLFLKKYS

MDCK-II [5] = test: Cytotoxicity against MDCK2 cells assessed as reduction in cell viability at 10 uM after 72 hrs by MTT assay; type: cell-based, Canis lupus familiaris; settings: dog
In short: (§2)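 Single-concentration screen at 10 µM in MDCK II BCRP and parental MDCK II cells. MTT assay, 72 h at 37 °C, 5% CO2. Viability referenced to culture medium (100%) and 10% DMSO (0%). Mean ± SEM of at least three independent experiments with duplicates.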

[6] = biological target: ATP-dependent translocase ABCB1 (Homo sapiens, UniProt P08183); test: Inhibition of human ABCB1 expressed in A2780/ADR cells preincubated for 30 mins followed by calcein AM addition and measured every 60 secs for 60 mins by fluorescence assay; type: cell-based
In short: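 ABCB1 in A2780/ADR cells (kept resistant by one passage in 1 µM doxorubicin every 10 passages). 30,000 cells per well in Krebs-HEPES buffer, preincubated 30 min at 37 °C with inhibitor. Calcein AM added from a 3.125 µM solution. Fluorescence (ex 485, em 520 nm) read every 60 s for 60 min. Initial linear slopes vs log concentration fitted to give IC50.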

[7] = biological target: T2, Broad substrate specificity ATP-binding cassette transporter ABCG2 (Homo sapiens, UniProt Q9UNQ0); test: Inhibition of human ABCG2 expressed in MDCK2 cells co-expressing GFP preincubated for 15 mins followed by pheophorbideA addition and measured after 2 hrs by flow cytometric analysis; type: cell-based, MDCK-II
T2 sequence (Q9UNQ0 whole entry): T1 sequence (Q9UNQ0 whole entry)
In short: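 Pheophorbide A added to 0.5 µM final and incubated 2 h. Read by flow cytometry (ex 488, em 695/50 nm); GFP expression checked at 525/30 nm. IC50 from 3- or 4-parameter logistic fit.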

[8] = biological target: T2, Broad substrate specificity ATP-binding cassette transporter ABCG2; test: Inhibition of ABCG2 in human MCF7/MX cells at 1 uM incubated for 2 hrs in presence of pheophorbide A by confocal laser scanning microscopic method; type: cell-based; settings: mcf7x
In short: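 MCF-7/MX cells, 1×10^5 per dish, grown 48 h to 50-60% confluence, then switched to Krebs-HEPES buffer. Pheophorbide A (0.5 µM) applied with inhibitor (1 µM) for 2 h at 37 °C, 5% CO2. Confocal imaging at ex 405 nm, em 662-737 nm, stage at 37 °C; parental MCF-7 imaged for comparison.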

MDCK-II [9] = test: Cytotoxicity against MDCK2 cells over expressing human ABCG2 at 10 uM assessed as reduction in cell viability after 72 hrs by MTT assay; type: ADME, cell-based, Canis lupus familiaris; settings: dog; in short: as §2

ATP-dependent translocase ABCB1, sequence (P08183 whole entry): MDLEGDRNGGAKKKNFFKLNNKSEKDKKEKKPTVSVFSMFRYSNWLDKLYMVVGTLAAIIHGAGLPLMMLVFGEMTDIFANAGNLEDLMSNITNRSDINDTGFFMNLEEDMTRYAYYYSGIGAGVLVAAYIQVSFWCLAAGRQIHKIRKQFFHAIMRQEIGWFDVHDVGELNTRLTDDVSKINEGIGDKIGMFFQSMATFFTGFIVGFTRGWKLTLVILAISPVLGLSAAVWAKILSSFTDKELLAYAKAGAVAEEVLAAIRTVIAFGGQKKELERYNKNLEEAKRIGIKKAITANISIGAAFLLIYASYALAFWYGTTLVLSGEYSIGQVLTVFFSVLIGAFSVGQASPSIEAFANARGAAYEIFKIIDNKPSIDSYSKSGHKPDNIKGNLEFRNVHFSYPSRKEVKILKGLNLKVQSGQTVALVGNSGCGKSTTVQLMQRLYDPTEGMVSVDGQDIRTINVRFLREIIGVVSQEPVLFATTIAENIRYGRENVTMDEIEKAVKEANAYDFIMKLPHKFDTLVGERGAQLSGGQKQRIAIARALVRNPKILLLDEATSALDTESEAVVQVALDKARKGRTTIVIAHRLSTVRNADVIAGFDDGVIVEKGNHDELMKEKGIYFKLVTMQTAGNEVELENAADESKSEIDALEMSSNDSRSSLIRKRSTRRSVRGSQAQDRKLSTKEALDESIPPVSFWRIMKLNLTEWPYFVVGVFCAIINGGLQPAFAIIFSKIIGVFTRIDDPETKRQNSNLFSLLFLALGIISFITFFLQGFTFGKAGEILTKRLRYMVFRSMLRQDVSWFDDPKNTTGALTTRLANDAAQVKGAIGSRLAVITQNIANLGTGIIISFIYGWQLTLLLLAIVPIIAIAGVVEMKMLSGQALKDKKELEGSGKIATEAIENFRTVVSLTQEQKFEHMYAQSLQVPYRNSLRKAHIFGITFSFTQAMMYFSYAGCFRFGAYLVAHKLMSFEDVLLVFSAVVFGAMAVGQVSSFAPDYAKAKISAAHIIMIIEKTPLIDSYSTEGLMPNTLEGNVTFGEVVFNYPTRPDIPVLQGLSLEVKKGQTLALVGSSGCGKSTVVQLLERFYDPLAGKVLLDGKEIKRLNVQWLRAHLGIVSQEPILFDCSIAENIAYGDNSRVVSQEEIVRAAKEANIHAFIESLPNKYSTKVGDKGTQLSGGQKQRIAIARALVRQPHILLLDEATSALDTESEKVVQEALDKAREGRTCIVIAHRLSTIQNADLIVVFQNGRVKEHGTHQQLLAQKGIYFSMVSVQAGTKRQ

Row | Emax at 2 h (ABCG2) [%] | IC50 [6] [µM] | IC50 [7] [µM] | inhibition (INH) [8] | Compound | Activity (MDCK-II [1]) | Activity [2] | fold change (FC) [3] | fold change (FC) [4] | Activity (MDCK-II [5]) | Activity (MDCK-II [9])
1 | – | – | – | – | CCc1c2c(nc3ccc(O)cc13)-c1cc3c(c(=O)n1C2)COC(=O)C3(O)CC (stereo not given) | inactive | Non-Toxic | 2 | 5 | – | –
2 | 100 | 13.4 | 0.312 | Active | Cc1cc(Nc2ccc3nccnc3c2)nc(-c2ccccc2)n1 | – | – | – | – | Non-Toxic | Non-Toxic
